In ChEMBL document CHEMBL2046281, “Pre-steady state kinetic analysis of cyclobutyl derivatives of 2'-deoxyadenosine 5'-triphosphate as inhibitors of HIV-1 reverse transcriptase” (Bioorg Med Chem Lett, 2012):

Legend:
[1] = molecular target: Human immunodeficiency virus type 1 reverse transcriptase (Human immunodeficiency virus 1) (UniProt Q72547); assay: Binding affinity to wild type HIV1 reverse transcriptase assessed as compound incorporation in presence of 50 nM primer template and 10 mM MgCl2 by pre-steady state kinetics study
Method in brief: (§1)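 Pre-steady-state single-nucleotide incorporation by HIV-1 RT (wild type or K65R), 250 nM active-site enzyme, elongating a radiolabeled DNA/DNA primer-template (50 nM) that carries the primer binding site and its complementary sequence. Reactions contained 10 mM MgCl2 and varied nucleotide concentrations. kpol and Kd were derived, and incorporation efficiency was reported in s-1 µM-1.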

[2] = molecular target: Human immunodeficiency virus type 1 reverse transcriptase (Human immunodeficiency virus 1, UniProt Q72547); assay: Binding affinity to wild type HIV1 reverse transcriptase by pre-steady state kinetics study
Method in brief: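 Pre-steady-state single-nucleotide incorporation by wild-type HIV-1 RT (250 nM active sites) into a radiolabeled DNA/DNA primer-template (50 nM) carrying the primer binding site and its complementary sequence. Reactions contained 10 mM MgCl2 and varied nucleotide concentrations. kpol and Kd were taken from the primer elongation data.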

[3] = molecular target: Human immunodeficiency virus type 1 reverse transcriptase (Human immunodeficiency virus 1) (UniProt Q72547); assay: Inhibition of wild type HIV1 reverse transcriptase assessed as compound incorporation efficiency in presence of 50 nM primer template and 10 mM MgCl2 by pre-steady state kinetics study; method in brief: as §1
[4] = molecular target: Human immunodeficiency virus type 1 reverse transcriptase (Human immunodeficiency virus 1) (UniProt Q72547); assay: Discrimination index, ratio of incorporation efficiency of dATP to incorporation efficiency of compound for wild type HIV1 reverse transcriptase
[5] = tested on: Human immunodeficiency virus type 1 reverse transcriptase (Human immunodeficiency virus 1), Q72547 [K65R]; assay: Inhibition of HIV1 reverse transcriptase K65R mutant assessed as compound incorporation efficiency in presence of 50 nM primer template and 10 mM MgCl2 by pre-steady state kinetics study; method in brief: as §1
[6] = molecular target: Human immunodeficiency virus type 1 reverse transcriptase (Human immunodeficiency virus 1, UniProt Q72547, K65R); assay: Binding affinity to HIV1 reverse transcriptase K65R mutant by pre-steady state kinetics study; method in brief: as §1
[7] = tested on: Human immunodeficiency virus type 1 reverse transcriptase (Human immunodeficiency virus 1), Q72547 [K65R]; assay: Binding affinity to HIV1 reverse transcriptase K65R mutant assessed as compound incorporation in presence of 50 nM primer template and 10 mM MgCl2 by pre-steady state kinetics study; method in brief: as §1
[8] = tested on: Human immunodeficiency virus type 1 reverse transcriptase (Human immunodeficiency virus 1), Q72547 [K65R]; assay: Discrimination index, ratio of incorporation efficiency of dATP to incorporation efficiency of compound for wild type HIV1 reverse transcriptase K65R mutant

Row | Structure (SMILES) | Ratio [4] | K [1] [s⁻¹] | Kd [2] [µM] | Activity [3] [s⁻¹ µM⁻¹] | Activity [5] [s⁻¹ µM⁻¹] | Kd [6] [µM] | K [7] [s⁻¹] | Ratio [8]
1 | Nc1ncnc2c1ncn2[C@H]1C[C@H](O)[C@@H](COP(=O)(O)OP(=O)(O)OP(=O)(O)O)O1 | – | 12.3 | 4.6 | 2.7 | 0.61 | 6.6 | 4 | –
2 | C[C@H](Cn1cnc2c(N)ncnc21)OCP(=O)(O)OP(=O)(O)OP(=O)(O)O | 56 | 0.79 | 16.5 | 0.048 | 0.005 | 29.1 | 0.15 | 122
3 | Nc1ncnc2c1ncn2[C@H]1C[C@@H](OCP(=O)(O)OP(=O)(O)OP(=O)(O)O)C1 | 13 | 1.3 | 6.5 | 0.21 | 0.015 | 4.7 | 0.07 | 41

More lines, main results first:

Row | Ratio [4] | Structure (SMILES) | K [1] [s⁻¹] | Kd [2] [µM] | Activity [3] [s⁻¹ µM⁻¹] | Activity [5] [s⁻¹ µM⁻¹] | Kd [6] [µM] | K [7] [s⁻¹] | Ratio [8]
4 | 245 | Nc1ncnc2c1ncn2[C@H]1C[C@@H](COP(=O)(O)OP(=O)(O)OP(=O)(O)O)C1 | 0.23 | 20.4 | 0.011 | – | – | – | –
5 | 519 | Nc1ncnc2c1ncn2[C@@H]1C[C@H](COP(=O)(O)OP(=O)(O)OP(=O)(O)O)[C@H]1F | 0.13 | 25.5 | 0.0052 | – | – | – | –
6 | 386 | NC1=Nc2ncnc3c2c(cn3[C@H]2C[C@@H](COP(=O)(O)OP(=O)(O)OP(=O)(O)O)C2)C=C1 | 0.16 | 22.4 | 0.007 | – | – | – | –
